Measurements taken from publication PMC8068092 (Molecular pharmaceutics, 2020).

Assays:
[1] = tested on: MDA-MB-468 cells (mtp53 R273H) compared to MCF7 cells (wtp53); test: Cy5p53Tet cellular uptake by live cell imaging; format: cell-based, human; settings: 500 nM, 2 h incubation, 37 °C; confocal microscopy, Nikon Element analysis, at least 200 cells per sample
[2] = tested on: MDA-MB-468 cells (mtp53) compared to MCF7 cells (wtp53); test: Cy5p53Tet cellular uptake by flow cytometry; format: cell-based, human; settings: 2 h, 37 °C
How it was run: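 MCF7 and MDA-MB-468 cells in DMEM with 10% FBS, seeded at 5 × 10^5 per well and held at 37 °C overnight. Medium swapped for vehicle, 100 or 500 nM Cy5-peptide for 2 h at 37 °C. Cells washed, trypsinized, pelleted and resuspended in PBS. 2 × 10^4 events per sample; geometric MFI taken.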

[3] = tested on: MCF-10A nonmalignant human mammary epithelial cells (wtp53); test: Peptide cytotoxicity assay; format: cell-based; settings: 500 nM Cy5p53Tet, 24 h, three independent experiments
MCF7 cells (wtp53) = test: Peptide cytotoxicity assay; format: cell-based, human; settings: 500 nM Cy5p53Tet, 24 h, three independent experiments
How it was run: (§1)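 Cells (1.25 × 10^5, 12-well) seeded the day before at 37 °C, then given 500 nM Cy5-peptide for 24 h. MTT (5 mg/mL solution) added for 1 h at 37 °C. Product dissolved in 0.04 N HCl/isopropanol, 5 min in the dark at room temperature. Absorbance read at 550 nm minus 620 nm background. Three independent experiments; mean ± SEM, t-test.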

[4] = tested on: MDA-MB-468 cells (mtp53 R273H); test: Peptide cytotoxicity assay; format: cell-based, human; settings: 500 nM Cy5p53Tet, 24 h, three independent experiments
How it was run: as §1

[5] = tested on: HCC70 cells (mtp53 R248Q); test: Peptide cytotoxicity assay; format: cell-based, human; settings: 500 nM Cy5p53Tet, 24 h, three independent experiments
How it was run: as §1

[6] = tested on: MDA-MB-468 (mtp53 R273H) and MCF7 (wtp53) xenografts; test: NIRF imaging in mice bearing bilateral MCF7/MDA-MB-468 xenografts; format: in vivo, mouse
[7] = tested on: MDA-MB-468 shp53 cells (mtp53 R273H knockdown); test: Cy5p53Tet uptake with and without shRNA depletion of mtp53; format: cell-based, human; settings: 500 nM; for Reduction of Cy5p53Tet signal (relative ROI intensity) on depletion of mtp53: knockdown vs control
How it was run: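 MDA-MB-468 shp53 knockdown induced with 8 μg/mL doxycycline for 7 days; p53 depletion checked by Western blot. Cells seeded at 2 × 10^5 per well 1 day before, then given 500 nM Cy5-peptide at 37 °C for 30 min, 2 h, 4 h or 24 h. Peptide removed, cells PBS-washed, Hoechst-stained (1 μg/mL, 5 min), confocal Z-stacks at 60×. Three independent experiments; mean + SEM, two-tailed t-test.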

[8] = after intravenous administration, IVIS Spectrum

H-CysCy5-RKKRRQRRGEYFTLQIRGRER-FEMFRELNEALELK-OH [Cy5p53Tet]
Uptake of Cy5p53Tet in MDA-MB-468 cells compared to MCF7 cells [1]: twofold higher uptake | Geometric MFI, fold more uptake in MDA-MB-468 than in MCF7 cells ([2]; 100 nM Cy5p53Tet): 1.58 fold | Geometric MFI, fold more uptake in MDA-MB-468 than in MCF7 cells ([2]; 500 nM Cy5p53Tet): 1.65 fold | Reduction of mitochondrial activity (MTT) [3]: No significant reduction of mitochondrial activity | Reduction of mitochondrial activity (MTT) (MCF7 cells (wtp53)): 9.8% | Reduction of mitochondrial activity (MTT) [4]: 10.6% | Reduction of mitochondrial activity (MTT) [5]: 13.6% | In vivo NIRF signal in MCF7 tumors [6, 8]: no signal was present | In vivo NIRF signal in MDA-MB-468 tumors [6, 8]: clearly observed | Signal in healthy tissues (whole-body and resected tissue images) ([6]; liver, large intestines, small intestines, three mice): significantly high levels of the signal in several healthy tissues | Reduction of Cy5p53Tet signal (relative ROI intensity) on depletion of mtp53 ([7]; 30 min incubation): 61% | Reduction of Cy5p53Tet signal (relative ROI intensity) on depletion of mtp53 ([7]; 2 h incubation): 63% | Reduction of Cy5p53Tet signal (relative ROI intensity) on depletion of mtp53 ([7]; 4 h incubation): 67% | Difference of Cy5p53Tet signal between knockdown and control cells ([7]; 24 h incubation): no statistically significant difference
